# SIRT5 inh – SIRT5 desuccinylase inhibitors, primary screen, biochemical, fluorescence imaging, single point, set 5; NAD-dependent protein deacylase sirtuin-5, mitochondrial (Homo sapiens), Q9NXA8; Purified SirT5, succinyl-peptide AMC, trypsin-coupled fluorescence; inhibition, % at 15 µM; 1.1% of 330,000 active; AID 652115, 2013; in the data active means inhibition above about 15%
# FN deposition inh – inhibitors of fibronectin matrix deposition, primary screen, AH1F cells, Alexa488-fibronectin fluorescence, plate reader; AH1F fibroblasts, overnight; inhibition, % at 12.6 µM; 0.086% of 350,000 active; AID 743247, 2014;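 active means mean inhibition across replicates of 30% or more, regardless of how many single replicates reach that level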;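 further: positive control wells lacked labelled fibronectin entirely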
#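 Assay system: AH1F fibroblasts / Quantity: 10000 cells per well / Medium: DMEM plus 2% serum, read in PBS / Reagent: labelled fibronectin 24 nM / Dosing: single dose, pinned / Times: 1 h cell attachment, overnight exposure to compound and label / Signal: fluorescence, ex 485 nm, em 525 nm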
# Ecoli rRNA inh – reduced GFP signal of wild-type E. coli, primary screen, bacterial rRNA inhibitor project, GFP/RFP fluorescence, OD600, single point | E. coli WT GFP vs humanized-ribosome RFP mutants, 24 h; stronger effect = lower value; DMSO median 0, no signal -100 | GFP signal change (wild-type ribosome), % (no concentration beside the values) | 1.6% of 350,000 active;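 active means significant combined selectivity score with lowered wild-type GFP, culture density cut under 30%, mutant RFP and density less affected; inactive means any of these conditions unmet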
# Statin myotox sup – suppressors of statin myotoxicity in C2C12 myotubes, primary screen, cell-based, single point, plate reader. C2C12 myotubes + simvastatin, ATP luminescence, 48 h; scaled: DMSO 0, geranylgeraniol control 100. rescue of ATP level, % at 7.49 µM. 0.78% of 330,000 active;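 active means mean ATP rescue above about 67%, or every replicate alone reaching that limit, limit read from the data, passing the limit was not always enough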;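 further: myotubes were challenged with 10 µM simvastatin during compound exposure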
# FGF22 binding – binders of human FGF22 protein, primary screen, FGF22 synaptogenesis inhibitor project, biophysical, thermal shift, single point. Fibroblast growth factor 22 (Homo sapiens), Q9HCT0. recombinant FGF22 thermal shift, SYPRO orange fluorescence; percent of sucrose octasulfate shift, DMSO zero. activity (Tm shift, normalised), % at 9.99 µM. 1.5% of 340,000 active. AID 651658, 2012;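 active means mean Tm shift, scaled 0 neutral to 100 positive control, at about 1.3% or above, every replicate too, limit read from the data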
# E-sel inducer – E-selectin induction in HUVECs, primary screen, imaging, HUVEC, immunofluorescence imaging, single point | P16581 | normalized: neutral wells 0, TNF-alpha wells 100 | activation, % at 7.58 µM | 0.37% of 260,000 active;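 active means mean E-selectin-positive cell signal at least 10% of the positive control, reached in at least 60% of replicates, without over 20% cell loss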
# Target sequence (P16581 whole entry, looked up): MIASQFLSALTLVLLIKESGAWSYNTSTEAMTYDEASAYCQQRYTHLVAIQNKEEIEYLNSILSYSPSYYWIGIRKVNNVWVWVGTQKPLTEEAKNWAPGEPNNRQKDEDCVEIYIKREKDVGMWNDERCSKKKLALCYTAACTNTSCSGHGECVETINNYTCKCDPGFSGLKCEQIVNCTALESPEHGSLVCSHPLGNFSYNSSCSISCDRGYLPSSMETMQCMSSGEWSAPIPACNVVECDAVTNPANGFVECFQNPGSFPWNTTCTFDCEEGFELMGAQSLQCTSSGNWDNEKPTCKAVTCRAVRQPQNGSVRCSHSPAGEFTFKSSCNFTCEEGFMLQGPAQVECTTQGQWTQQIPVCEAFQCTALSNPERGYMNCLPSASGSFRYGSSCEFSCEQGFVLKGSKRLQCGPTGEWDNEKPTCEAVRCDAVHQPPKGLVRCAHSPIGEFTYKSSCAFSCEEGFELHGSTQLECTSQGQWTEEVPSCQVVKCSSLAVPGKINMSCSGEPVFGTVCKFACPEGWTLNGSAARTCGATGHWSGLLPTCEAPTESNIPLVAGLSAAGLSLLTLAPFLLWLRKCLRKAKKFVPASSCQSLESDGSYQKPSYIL
#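 assay system = HUVEC, human umbilical vein endothelial cells | input = 3,000 HUVEC seeded per well | medium = EGM-2 growth medium on 0.1% gelatin-coated wells | dosing = one compound dose added by pin transfer | signal = immunofluorescence imaging | read-out basis = % PE-positive cells | control set = TNF-alpha, DMSO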
# An asterisk follows results filed as active; . = no result shown. Shown are actives, neighbours in structure and some others; about 4% of the full set was active somewhere.
SMILES,SIRT5 inh,FN deposition inh,Ecoli rRNA inh,Statin myotox sup,FGF22 binding,E-sel inducer
O=S(=O)(NC1CCCCC1Oc1ccccc1)c1ccc(Cl)cc1 (configuration not stated),-1,-2,-34,.,44*,.
CC(C)NC(=O)Nc1ccc2c(c1)C(=O)N(C)C[C@@H](C)[C@@H](CN(C)S(C)(=O)=O)O2,.,0,2,.,.,.
O=C(COC(=O)/C=C/c1ccc([N+](=O)[O-])cc1)NCc1ccco1,-11,-2,-1,-2,0,-2
C[C@@H]1CN([C@H](C)CO)S(=O)(=O)c2ccc(Br)cc2O[C@@H]1CN(C)CC1CC1,-4,0,-1,-25,0,-1
O=C(CCC(=O)N1CCOCC1)Nc1ccc(Cl)c(Cl)c1,-1,-2,15,.,0,85*
O=C(N[C@@H](Cc1cccnc1)C(=O)N1CCC[C@H]1C(=O)NCCc1ccccc1Cl)c1ccccc1,-3,3,-14,.,0,0
Cn1cnc(S(=O)(=O)N2C[C@H](O)COC[C@H]3O[C@@H](CC(=O)NCc4ccc(F)cc4)CC[C@@H]32)c1,-1,-2,4,4,0,0
COc1ccc2[nH]cc(CCNC(=S)NCCc3ccccc3)c2c1,-6,-20,-35*,-12,.,.
COc1ccc(C(=O)N/N=C/c2c(CO)cnc(C)c2O)cc1,-4,0,1,.,44*,.
CCOC(=O)CCCCCC(=O)Nc1ccc2c(c1)C(=O)N([C@H](C)CO)C[C@@H](C)[C@@H](CN(C)S(=O)(=O)c1ccc(C)cc1)OCCCC[C@H](C)O2,21*,-7,8,.,0,2
Cc1ccccc1NC1=NC(C)(C)N=C(N)N1,.,6,.,-3,.,.
CC(C)COCc1ccc(O)c2ncccc12,0,3,-35*,.,41,.
Cc1ccc(S(=O)(=O)N(C)C[C@H]2Oc3ccc(NC(=O)Nc4cccc5ccccc45)cc3CC(=O)N([C@@H](C)CO)C[C@H]2C)cc1,19*,20,3,31,0,1
CC(C)Cn1c(SC(C)C(=O)Nc2ccc(N3CCOCC3)cc2)nc2ccccc21 (configuration not stated),3,-1,5,.,.,.
O=c1[nH]c(SCCOc2ccccc2F)nc2ccccc12,-3,-5,4,.,0,.
C[n+]1c(-c2ccccc2)cc2c(=Cc3ccccc3)c3ccccc3n21,.,2,-43,.,-1,220*
COc1ccc(NC(=O)N[C@@H](CCSC)C(=O)O)cc1OC,19*,3,3,-1,0,3
CC(C)N(Cc1cnn(C)c1)C(=O)c1ccc(OC2CCN(Cc3ccccn3)CC2)cc1,17*,2,12,9,0,.
COc1ccc(NC(=S)Nc2ccc(C)c(Cl)c2)cc1OC,.,-1,-40,-6,1,4
COCC(=O)Nc1ccc2c(c1)[C@@H]1C[C@H](CC(=O)N3CCN(C)CC3)O[C@@H](CO)[C@@H]1O2,.,0,1,-6,0,0
CCC(=O)N1CCN(c2ccnc3cc(Cl)ccc23)CC1,-2,5,-8,.,0,.
O=C(C[C@@H]1CC[C@H]2[C@@H](COC[C@H](O)CN2Cc2cccc(F)c2)O1)NCc1ccncc1,-2,-1,4,-1,0,0
CCC1(C)Cc2ccccc2C(=S)N1 (configuration not stated),0,-7,19,88*,.,.
CC1=Nc2ccccc2N=C(N)C1c1ccccc1 (configuration not stated),-2,4,9,-2,44*,.
COc1ccc(NC(=O)N(C)C[C@H]2Oc3ccc(NS(=O)(=O)c4ccc(OC)cc4)cc3CC(=O)N([C@H](C)CO)C[C@H]2C)cc1,20*,.,2,28,0,0
SMILES,SIRT5 inh,FN deposition inh,Ecoli rRNA inh,Statin myotox sup,FGF22 binding,E-sel inducer
O=C(NC(=S)Nc1ccccc1Cl)c1csnn1,-7,.,0,-13,0,.
Cc1ccc(-n2ncc3c(=O)[nH]c(SCC(=O)N4CCOCC4)nc32)cc1,.,7,.,129*,.,.
C[C@H](CO)N1C[C@H](C)[C@H](CN(C)S(=O)(=O)c2cn(C)cn2)OCc2cn(nn2)CCCC1=O,3,-5,1,-14,1,0
CC(C)(C)c1ccc(-c2cn(-c3ccc(Br)cc3)c3[n+]2CCCS3)cc1,-4,-1,-50*,.,0,-9
CC(C)N(C(=O)Cn1cc(SCC(=O)NCc2ccco2)c2ccccc21)C(C)C,1,6,-4,-1,1.7*,0
CCCC#Cc1ccc([C@@H]2[C@H](CO)N3CCCCN(C(=O)NC4CCCC4)C[C@@H]23)cc1,11,.,-53,-53,0,0
C[C@@H]1CN([C@H](C)CO)C(=O)c2cc(NC(=O)CCC(F)(F)F)ccc2O[C@@H](C)CCCCO[C@@H]1CN(C)Cc1ccc(C(F)(F)F)cc1,21*,.,5,125*,0,0
C=C1CC[C@@H]2[C@](C)(CO)[C@H](O)CC[C@@]2(C)[C@@H]1/C=C/C1=CCOC1=O,-3,3,-23*,-5,0,1
CC1CN(S(=O)(=O)c2ccc(CN3C(=O)c4cccnc4C3=O)s2)c2ccccc2O1 (configuration not stated),24*,-4,0,0,-1,0
COCC(=O)Nc1ccc2c(c1)C(=O)N(C)[C@@H]1CC[C@@H](CC(=O)NCCc3ccccc3)O[C@H]1CO2,-2,1,1,15,-1,0
COC(=O)c1ccc(COC(=O)Cc2n[nH]c(=O)c3ccccc23)cc1,-5,1,5,.,0,-1
O=C(O)c1ccc(N/N=C/c2ccc(-c3ccc(Br)cc3)o2)cc1,0,11,-27,72*,0,.
O=C1C=C(c2ccccc2Oc2ccccc2)C[C@@H](c2ccc(F)cc2)C1,.,-2,-2,1,43*,0
Cc1noc(C)c1NC(=O)N[C@H]1C=C[C@@H](CC(=O)Nc2ccc(-c3ccccc3)cc2)O[C@@H]1CO,-3,-7,-1,-2,0,0
CC(=O)Nc1ccc(NC(=O)c2ccccc2C)cc1,-1,.,10,30,0,.
